{"source": "ChEMBL document CHEMBL1649102", "about": "“Stereochemical survey of digitoxin monosaccharides: new anticancer analogues with enhanced apoptotic activity and growth inhibitory effect on human non-small cell lung cancer cell” (ACS Med Chem Lett, 2011)", "key": {"[1]": {"experiment": "Growth inhibition of human NCI60 cells", "format": "functional", "summary_of_the_method": "(§1)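 NCI-60 cell lines grown in RPMI 1640 with 5% FBS and 2 mM L-glutamine, plated at 5,000–40,000 cells/well and preincubated 24 h. Time-zero plates were TCA-fixed. Drug was given at five concentrations (10-fold or ½-log dilutions from DMSO stock) for 48 h at 37°C. Cells were TCA-fixed, stained with SRB, and read at 515 nm. GI50 is where [(Ti−Tz)/(C−Tz)]×100 = 50.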"}, "TK-10": {"test_system": "TK-10", "experiment": "Growth inhibition of human TK10 cells", "format": "functional", "summary_of_the_method": "(§2)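 NCI-60 panel SRB assay. Cells in RPMI 1640 with 5% FBS and 2 mM L-glutamine, plated at 5,000-40,000 cells/well and grown 24 h before dosing; time-zero plates TCA-fixed. Five concentrations (10-fold or ½ log dilutions, from DMSO stock) applied for 48 h at 37°C. TCA fixation (16% final for suspension cells), SRB stain, absorbance 515 nm; GI50 from net protein increase versus control.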"}, "NCI-H460 [2]": {"test_system": "NCI-H460", "experiment": "Induction of apoptosis human NCI-H460 cells assessed as cellular degradation at 50 nM after 12 hrs by Hoechst-33342 staining", "format": "functional", "summary_of_the_method": "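NCI-H460 seeded 50,000 cells/well for 12 h, then exposed 12 h in serum-free medium (DMSO <0.1%). Stained 30 min at 37°C with 10 µg/ml Hoechst 33342 plus 20 µg/ml propidium iodide. Condensed or fragmented nuclei scored by fluorescence microscopy; apoptotic index = apoptotic/total nuclei ×100. 2 replicate wells, ≥3 runs (N = 6).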"}, "DU-145": {"test_system": "DU-145", "experiment": "Growth inhibition of human DU145 cells", "format": "functional", "summary_of_the_method": "as §1"}, "OVCAR-8": {"test_system": "OVCAR-8", "experiment": "Growth inhibition of human OVCAR8 cells", "format": "functional", "summary_of_the_method": "as §1"}, "NCI-H460 [3]": {"test_system": "NCI-H460", "experiment": "Growth inhibition of human NCI-H460 cells", "format": "functional", "summary_of_the_method": "as §1"}, "A498": {"test_system": "A498", "experiment": "Growth inhibition of human A498 cells", "format": "functional", "summary_of_the_method": "as §1"}, "HCT-116": {"test_system": "HCT-116", "experiment": "Growth inhibition of human HCT116 cells", "format": "functional", "summary_of_the_method": "as §1"}, "A549": {"test_system": "A549", "experiment": "Growth inhibition of human A549 cells", "format": "functional", "summary_of_the_method": "as §1"}, "NCI-H460 [4]": {"test_system": "NCI-H460", "experiment": "Cytotoxicity against human NCI-H460 cells assessed as cell death at 50 nM after 12 hrs by Hoechst-33342 staining and propidium iodide staining", "format": "functional, cell-based", "details": "NCI-H460, 12 h", "summary_of_the_method": "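NCI-H460 cells were seeded at 50,000 cells/well for 12 h, then exposed 12 h in serum-free medium (DMSO <0.1%). Cells were stained with Hoechst 33342 (10 µg/ml) and propidium iodide (20 µg/ml) for 30 min at 37°C. Condensed or fragmented nuclei were scored by fluorescence microscopy, and apoptotic index = apoptotic/total nuclei ×100. Duplicate wells, ≥3 runs (N = 6).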"}, "SN12C": {"test_system": "SN12C", "experiment": "Growth inhibition of human SN12C cells", "format": "functional", "summary_of_the_method": "as §2"}, "ACHN": {"test_system": "ACHN", "experiment": "Growth inhibition of human ACHN cells", "format": "functional", "summary_of_the_method": "as §1"}, "RXF 393": {"test_system": "RXF 393", "experiment": "Growth inhibition of human RXF393 cells", "format": "functional", "summary_of_the_method": "as §1"}, "NCI-H460 [5]": {"test_system": "NCI-H460", "experiment": "Growth inhibition of human NCI-H460 cells after 48 hrs by MTT assay", "format": "functional", "details": "NCI-H460, 48 h", "summary_of_the_method": "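NCI-H460 cells in RPMI 1640 with 10% FBS were seeded at 10,000 cells/well for 12 h. Drug was diluted 1000× from DMSO into 1% FBS medium (DMSO <0.1%). Time-course runs used 50 nM; dose–response runs used 48 h exposure. Viability was read by MTT (4 h), with formazan dissolved in DMSO for 45 min and read at 562 nm. Triplicate wells, ≥3 runs (N = 9), two-way ANOVA.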"}, "CAKI-1": {"test_system": "CAKI-1", "experiment": "Growth inhibition of human Caki1 cells", "format": "functional", "summary_of_the_method": "as §1"}, "UO-31": {"test_system": "UO-31", "experiment": "Growth inhibition of human UO31 cells", "format": "functional", "summary_of_the_method": "as §2"}, "786-0": {"test_system": "786-0", "experiment": "Growth inhibition of human 786-0 cells", "format": "functional", "summary_of_the_method": "as §1"}, "MOLT-4": {"test_system": "MOLT-4", "experiment": "Growth inhibition of human MOLT4 cells", "format": "functional", "summary_of_the_method": "as §1"}, "OVCAR-3": {"test_system": "OVCAR-3", "experiment": "Growth inhibition of human OVCAR3 cells", "format": "functional", "summary_of_the_method": "as §1"}}, "note": "The source made the active and inactive calls. The calls are words filed in the database; no cut-off is given here."}
{"smiles": "C[C@H]1O[C@H](O[C@H]2CC[C@@]3(C)[C@H](CC[C@@H]4[C@@H]3CC[C@]3(C)[C@@H](C5=CC(=O)OC5)CC[C@]43O)C2)C=C[C@@H]1O", "values": [{"measurement": "GI50", "setting": "[1]", "value": 1, "unit": "nM"}]}
{"smiles": "C[C@@H]1O[C@H](O[C@H]2CC[C@@]3(C)[C@H](CC[C@@H]4[C@@H]3CC[C@]3(C)[C@@H](C5=CC(=O)OC5)CC[C@]43O)C2)C[C@H](O)[C@H]1O", "values": [{"measurement": "GI50", "setting": "[1]", "value": 1, "unit": "nM"}]}
{"smiles": "C[C@@H]1O[C@@H](O[C@H]2CC[C@@]3(C)[C@H](CC[C@@H]4[C@@H]3CC[C@]3(C)[C@@H](C5=CC(=O)OC5)CC[C@]43O)C2)C=C[C@H]1O", "values": [{"measurement": "GI50", "setting": "[1]", "value": 1, "unit": "nM"}]}
{"smiles": "C[C@@H]1O[C@@H](O[C@H]2CC[C@@]3(C)[C@H](CC[C@@H]4[C@@H]3CC[C@]3(C)[C@@H](C5=CC(=O)OC5)CC[C@]43O)C2)CC[C@H]1O", "note": "[RAMNODIGIN]", "values": [{"measurement": "growth inhibition (GI)", "setting": "TK-10", "value": "Active"}, {"measurement": "Activity", "setting": "NCI-H460 [2]", "value": 33, "unit": "%"}, {"measurement": "growth inhibition (GI)", "setting": "DU-145", "value": "Active"}, {"measurement": "growth inhibition (GI)", "setting": "OVCAR-8", "value": "Active"}, {"measurement": "growth inhibition (GI)", "setting": "NCI-H460 [3]", "value": "Active"}, {"measurement": "growth inhibition (GI)", "setting": "A498", "value": "Active"}, {"measurement": "growth inhibition (GI)", "setting": "HCT-116", "value": "Active"}, {"measurement": "growth inhibition (GI)", "setting": "A549", "value": "Active"}, {"measurement": "IC50", "setting": "NCI-H460 [4]", "value": 55.7, "unit": "nM"}, {"measurement": "growth inhibition (GI)", "setting": "SN12C", "value": "Active"}, {"measurement": "growth inhibition (GI)", "setting": "ACHN", "value": "Active"}, {"measurement": "growth inhibition (GI)", "setting": "RXF 393", "value": "Active"}, {"measurement": "GI50", "setting": "NCI-H460 [5]", "value": 2.2, "unit": "nM"}, {"measurement": "growth inhibition (GI)", "setting": "CAKI-1", "value": "Active"}, {"measurement": "growth inhibition (GI)", "setting": "UO-31", "value": "Active"}, {"measurement": "growth inhibition (GI)", "setting": "786-0", "value": "Active"}, {"measurement": "growth inhibition (GI)", "setting": "MOLT-4", "value": "Active"}, {"measurement": "growth inhibition (GI)", "setting": "OVCAR-3", "value": "Active"}, {"measurement": "GI50", "setting": "[1]", "value": 12, "unit": "nM"}]}
{"smiles": "C[C@@H]1O[C@H](O[C@H]2CC[C@@]3(C)[C@H](CC[C@@H]4[C@@H]3CC[C@]3(C)[C@@H](C5=CC(=O)OC5)CC[C@]43O)C2)C[C@@H](O)[C@H]1O", "values": [{"measurement": "GI50", "setting": "[1]", "value": "> 50", "unit": "nM"}]}
{"smiles": "C[C@H]1O[C@@H](O[C@H]2[C@@H](O)C[C@H](O[C@H]3[C@@H](O)C[C@H](O[C@H]4CC[C@@]5(C)[C@H](CC[C@@H]6[C@@H]5CC[C@]5(C)[C@@H](C7=CC(=O)OC7)CC[C@]65O)C4)O[C@@H]3C)O[C@@H]2C)C[C@H](O)[C@@H]1O", "note": "[DIGITOXIN]", "values": [{"measurement": "IC50", "setting": "NCI-H460 [4]", "value": 357, "unit": "nM"}, {"measurement": "GI50", "setting": "NCI-H460 [5]", "value": 10.7, "unit": "nM"}]}
{"smiles": "C[C@H]1O[C@H](O[C@H]2CC[C@@]3(C)[C@H](CC[C@@H]4[C@@H]3CC[C@]3(C)[C@@H](C5=CC(=O)OC5)CC[C@]43O)C2)CC[C@@H]1O", "values": [{"measurement": "GI50", "setting": "[1]", "value": 113, "unit": "nM"}]}
{"smiles": "C[C@H]1O[C@@H](O[C@H]2[C@@H](O)C[C@H](O[C@H]3CC[C@@]4(C)[C@H](CC[C@@H]5[C@@H]4CC[C@]4(C)[C@@H](C6=CC(=O)OC6)CC[C@]54O)C3)O[C@@H]2C)C[C@H](O)[C@@H]1O", "values": [{"measurement": "GI50", "setting": "[1]", "value": 50, "unit": "nM"}]}
{"smiles": "C[C@H]1O[C@@H](O[C@H]2CC[C@@]3(C)[C@H](CC[C@@H]4[C@@H]3CC[C@]3(C)[C@@H](C5=CC(=O)OC5)CC[C@]43O)C2)C[C@H](O)[C@@H]1O", "values": [{"measurement": "growth inhibition (GI)", "setting": "TK-10", "value": "Active"}, {"measurement": "Activity", "setting": "NCI-H460 [2]", "value": 28.8, "unit": "%"}, {"measurement": "growth inhibition (GI)", "setting": "DU-145", "value": "Active"}, {"measurement": "growth inhibition (GI)", "setting": "OVCAR-8", "value": "Active"}, {"measurement": "growth inhibition (GI)", "setting": "NCI-H460 [3]", "value": "Active"}, {"measurement": "growth inhibition (GI)", "setting": "A498", "value": "Active"}, {"measurement": "growth inhibition (GI)", "setting": "HCT-116", "value": "Active"}, {"measurement": "growth inhibition (GI)", "setting": "A549", "value": "Active"}, {"measurement": "IC50", "setting": "NCI-H460 [4]", "value": 74.8, "unit": "nM"}, {"measurement": "growth inhibition (GI)", "setting": "SN12C", "value": "Active"}, {"measurement": "growth inhibition (GI)", "setting": "ACHN", "value": "Active"}, {"measurement": "growth inhibition (GI)", "setting": "RXF 393", "value": "Active"}, {"measurement": "GI50", "setting": "NCI-H460 [5]", "value": 3.8, "unit": "nM"}, {"measurement": "growth inhibition (GI)", "setting": "CAKI-1", "value": "Active"}, {"measurement": "growth inhibition (GI)", "setting": "UO-31", "value": "Active"}, {"measurement": "growth inhibition (GI)", "setting": "786-0", "value": "Active"}, {"measurement": "growth inhibition (GI)", "setting": "MOLT-4", "value": "Active"}, {"measurement": "growth inhibition (GI)", "setting": "OVCAR-3", "value": "Active"}, {"measurement": "GI50", "setting": "[1]", "value": 25, "unit": "nM"}]}
